{
  "source": "paper PMC3157688",
  "about": "(The FASEB Journal, 2011)",
  "key": {"[1]": {"tested_on": "human APP processing in the brain of APP[V717I]-transgenic mice", "assay": "Immunoblot of sAPPα and full-length APP in brain homogenates, first study", "format": "in vivo, mouse", "details": "10 μg daily intranasal, administration solution 1, 3 mo; 4-mo-old male mice", "in_short": "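Male APP[V717I] mice (FVB/N background), 1 mo old, received the test compound intranasally at 10 μg/d (1 μg/μl, 5 μl/nostril), 5 d/wk for 3 mo. Vehicle: NaCl/citric acid/disodium phosphate/benzalkonium chloride water solution. Controls (n=8) received carrier alone. Hemispheres homogenized in ice-cold 20 mM Tris-HCl pH 8.5 plus protease inhibitors, then centrifuged at 100,000 g for 1 h at 4°C. sAPPα probed with 6E10 and a 35S-labeled or peroxidase-coupled secondary.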"}, "[2]": {"tested_on": "brain mRNA levels of APP[V717I] transgenic mice", "assay": "Quantitative real-time RT-PCR of brain mRNA levels", "format": "in vivo, mouse", "details": "6-mo-old mice, 3 mo intranasal treatment; n=7/group"}, "[3]": {"tested_on": "APP[V717I]-transgenic mice", "assay": "Open field activity and enriched open field", "format": "in vivo, mouse", "details": "6-mo-old mice after 3 mo of daily intranasal treatment; data not shown"}, "[4]": {"tested_on": "healthy human male subjects", "details": "cited from earlier work"}},
  "data": [
    {"substance": "pituitary adenylate cyclase-activating polypeptide [PACAP38]", "values": [
      {"measurement": "expression level of full-length APP in the brain", "setting": "[1]", "value": "no influence"},
      {"measurement": "ADAM10 gene expression in brain (in words)", "setting": "[2]", "value": "not caused by increased ADAM10 and ADAM17 gene expression"},
      {"measurement": "ADAM17 gene expression in brain (in words)", "setting": "[2]", "value": "not caused by increased ADAM10 and ADAM17 gene expression"},
      {"measurement": "activity and exploration-related parameters, difference between the tested groups", "setting": "[3]", "value": "no differences"},
      {"measurement": "tolerability of inhaled peptide", "setting": "[4]", "value": "well tolerated without systemic side-effects"}
    ]}
  ]
}
